From ChEMBL document CHEMBL4028818, “Tricyclic 4,4-dimethyl-3,4-dihydrochromeno[3,4-d]imidazole derivatives as microsomal prostaglandin E2 synthase-1 (mPGES-1) inhibitors: SAR and in vivo efficacy in hyperalgesia pain model” (Bioorg Med Chem Lett, 2017) come the findings set out here.

A short description of data set [1]: Metabolic stability in Guinea pig liver microsomes assessed as parent compound remaining at 1 uM after 60 mins in presence of NADPH by LC/MS/MS analysis. The data set is classed as ADME, Cavia porcellus, microsome. To be noted: read-out: Stability. Summed up:
(§1)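 Compound at 1.0 µM was incubated with liver microsomes (1.0 mg/mL protein) at 37 °C for 60 min. Samples were analysed by LC/MS/MS as % parent remaining. Run in triplicate.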
Background: Liver microsomes are a subcellular fraction often used to study metabolism.

A further data set concerns the target CYP2C9 (Homo sapiens, UniProt P11712). As to the kind of experiment: Inhibition of CYP2C9 in human liver microsomes at 10 uM measured after 20 mins in presence of NADPH by LC/MS/MS analysis relative to control. Format: ADME. Summed up:
(§2)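 CYP isoforms 1A2, 2D6, 3A4, 2C9 and 2C19 were tested at 1 and 10 µM. Results are % inhibition compared with a no-inhibitor control, run in triplicate.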

The target of a further data set is CYP2C19 (Homo sapiens, UniProt P33261). As to the kind of experiment: Inhibition of CYP2C19 in human liver microsomes at 10 uM measured after 40 mins in presence of NADPH by LC/MS/MS analysis relative to control. The data set is classed as ADME. Put shortly:
as §2

A short description of data set [2]: Metabolic stability in rat liver microsomes assessed as parent compound remaining at 1 uM after 60 mins in presence of NADPH by LC/MS/MS analysis. The note with it: read-out: Stability. Format: ADME, microsome. Put shortly: as §1
A short description of data set [3]: Half life in Sprague-Dawley rat at 5 mg/kg, iv administered as single bolus dose. Format: ADME, organism-based. The note with it: in vivo. Summed up:
(§3)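 Male Sprague-Dawley rats were dosed i.v. in a vehicle of 20% NMP + 20% ethanol + 60% PEG 200. T1/2, CL and Vz were derived. Values are mean ± SD, n = 3.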

Data set [4] concerns the target Prostaglandin G/H synthase 1 (Homo sapiens, UniProt P23219). As to the kind of experiment: Inhibition of COX1 in human U937 cells assessed as decrease in PGE2 release using arachidonic acid as substrate preincubated for 15 mins followed by arachidonic acid addition measured after 5 mins. The data set is classed as cell-based.
Data set [5] can be described thus: Cmax in Sprague-Dawley rat at 10 mg/kg, po. Format: ADME, organism-based. Also on record: dose 10 mg/kg, route oral. The note with it: in vivo. Summed up: (§4)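 Male Sprague-Dawley rats were dosed orally as a 0.5% methylcellulose suspension. Cmax, AUC0-24, Tmax, T1/2 and %F were determined. Values are mean ± SD, n = 3.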
Data set [6] in a line: Clearance in Sprague-Dawley rat at 5 mg/kg, iv administered as single bolus dose. The note with it: in vivo. Format: ADME, organism-based. Summed up: as §3
A further data set concerns the target Cytochrome P450 2D6 (Homo sapiens, UniProt P10635). Kind of data set: Inhibition of CYP2D6 in human liver microsomes at 1 uM measured after 20 mins in presence of NADPH by LC/MS/MS analysis. The data set is classed as ADME. Summed up:
as §2

A short description of data set [7]: Protein binding in Guinea pig plasma at 10 uM after 5 to 10 mins by LC-MS/SM analysis. The data set is classed as ADME, cell-free, Cavia porcellus. The note with it: read-out: PPB. Put shortly:
(§5)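 Plasma protein binding was measured by equilibrium dialysis at 10 µM compound.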

In a further data set the target is T1, Prostaglandin E synthase (Homo sapiens, UniProt O14684).
T1 sequence (O14684 whole entry): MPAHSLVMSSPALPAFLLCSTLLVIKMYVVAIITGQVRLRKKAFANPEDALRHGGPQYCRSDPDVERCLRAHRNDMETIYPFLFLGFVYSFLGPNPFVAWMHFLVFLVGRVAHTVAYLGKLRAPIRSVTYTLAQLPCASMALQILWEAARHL
Kind of data set: Inhibition of recombinant human mPGES-1 expressed in CHO cells assessed as reduction in PGE2 formation using PGH2 a substrate preincubated for 10 mins followed by substrate addition measured after 1 min. The data set is classed as cell-based. Summed up: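 mPGES-1 enzyme inhibition. % inhibition values are means of two experiments in duplicate. IC50 values were derived from graphs of at least two experiments in duplicate.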

A short description of data set [8]: Tmax in Sprague-Dawley rat at 10 mg/kg, po. Format: ADME, organism-based. The note with it: in vivo. Put shortly: as §4
A further data set deals with T2, Cytochrome P450 1A2 (Homo sapiens, UniProt P05177).
T2 sequence (P05177 whole entry): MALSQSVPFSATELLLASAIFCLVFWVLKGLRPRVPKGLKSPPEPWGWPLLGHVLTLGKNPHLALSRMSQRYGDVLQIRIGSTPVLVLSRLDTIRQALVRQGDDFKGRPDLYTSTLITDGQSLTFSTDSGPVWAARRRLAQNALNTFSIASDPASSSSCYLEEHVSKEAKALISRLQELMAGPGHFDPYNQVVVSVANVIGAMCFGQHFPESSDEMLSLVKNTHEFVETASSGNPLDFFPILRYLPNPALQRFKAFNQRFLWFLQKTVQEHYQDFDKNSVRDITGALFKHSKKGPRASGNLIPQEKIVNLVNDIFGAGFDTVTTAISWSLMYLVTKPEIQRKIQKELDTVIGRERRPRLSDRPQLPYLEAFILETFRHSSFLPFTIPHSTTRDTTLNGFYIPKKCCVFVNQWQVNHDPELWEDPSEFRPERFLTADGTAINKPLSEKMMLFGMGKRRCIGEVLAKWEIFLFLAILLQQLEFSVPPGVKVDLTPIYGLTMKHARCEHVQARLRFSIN
Kind of data set: Inhibition of CYP1A2 in human liver microsomes at 1 uM measured after 20 mins in presence of NADPH by LC/MS/MS analysis. Format: ADME. Put shortly:
as §2

The nature of data set [9]: Protein binding in human plasma at 10 uM after 5 to 10 mins by LC-MS/SM analsysis. The data set is classed as ADME, cell-free. To be noted: read-out: PPB. Summed up:
as §5

Data set [10] in a line: Metabolic stability in human liver microsomes assessed as parent compound remaining at 1 uM after 60 mins in presence of NADPH by LC/MS/MS analysis. The data set is classed as ADME, microsome. The note with it: read-out: Stability. Summed up: as §1
In data set [11] the target is T3, Prostaglandin G/H synthase 2 (Homo sapiens, UniProt P35354).
T3 sequence (P35354 whole entry): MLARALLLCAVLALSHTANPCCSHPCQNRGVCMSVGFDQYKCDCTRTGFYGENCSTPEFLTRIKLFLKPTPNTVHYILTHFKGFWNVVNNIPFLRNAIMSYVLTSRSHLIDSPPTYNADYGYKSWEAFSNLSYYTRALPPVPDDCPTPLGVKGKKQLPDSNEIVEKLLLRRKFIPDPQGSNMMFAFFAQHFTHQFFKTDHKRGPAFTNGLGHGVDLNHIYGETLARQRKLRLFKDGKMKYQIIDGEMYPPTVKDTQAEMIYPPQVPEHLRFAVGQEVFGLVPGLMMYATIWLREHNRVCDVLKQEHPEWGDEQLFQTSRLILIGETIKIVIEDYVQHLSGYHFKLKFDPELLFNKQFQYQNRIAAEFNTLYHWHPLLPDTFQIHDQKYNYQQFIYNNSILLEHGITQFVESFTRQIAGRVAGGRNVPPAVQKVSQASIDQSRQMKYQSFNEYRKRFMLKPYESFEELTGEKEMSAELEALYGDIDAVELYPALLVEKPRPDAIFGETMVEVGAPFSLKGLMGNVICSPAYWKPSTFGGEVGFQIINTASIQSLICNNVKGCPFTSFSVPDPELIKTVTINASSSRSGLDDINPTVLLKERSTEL
Kind of data set: Inhibition of recombinant human N-terminal His-tagged COX2 expressed in baculovirus infected Sf21 insect cells assessed as decrease in PGE2 release using arachidonic acid as substrate preincubated for 15 mins followed by arachidonic acid addition measured after 5 mins.

The target in another data set is CYP3A4 (Homo sapiens, UniProt P08684). Kind of data set: Inhibition of CYP3A4 in human liver microsomes at 10 uM measured after 20 mins in presence of NADPH by LC/MS/MS analysis relative to control. Format: ADME. Put shortly:
as §2

Data set [12] is described as follows: AUC (0 to 24 hrs) in Sprague-Dawley rat at 10 mg/kg, po. Also on record: dose 10 mg/kg, time < 24 hr, route oral. Format: ADME, organism-based. The note with it: in vivo. Summed up: as §4

Cytochrome P450 2D6, sequence (P10635 whole entry): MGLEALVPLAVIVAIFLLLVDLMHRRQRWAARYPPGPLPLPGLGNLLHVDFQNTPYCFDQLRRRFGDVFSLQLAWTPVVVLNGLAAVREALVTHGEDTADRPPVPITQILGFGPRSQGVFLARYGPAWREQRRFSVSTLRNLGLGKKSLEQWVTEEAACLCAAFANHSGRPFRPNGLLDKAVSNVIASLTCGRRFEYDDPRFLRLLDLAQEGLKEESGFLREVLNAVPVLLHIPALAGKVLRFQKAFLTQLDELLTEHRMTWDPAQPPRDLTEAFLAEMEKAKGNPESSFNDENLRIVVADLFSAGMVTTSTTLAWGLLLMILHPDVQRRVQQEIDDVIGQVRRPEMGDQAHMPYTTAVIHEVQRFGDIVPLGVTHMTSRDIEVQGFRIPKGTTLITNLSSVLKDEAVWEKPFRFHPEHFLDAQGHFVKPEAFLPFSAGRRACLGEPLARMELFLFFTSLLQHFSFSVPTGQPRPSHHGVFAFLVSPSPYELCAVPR
CYP2C9, sequence (P11712 whole entry, canonical isoform): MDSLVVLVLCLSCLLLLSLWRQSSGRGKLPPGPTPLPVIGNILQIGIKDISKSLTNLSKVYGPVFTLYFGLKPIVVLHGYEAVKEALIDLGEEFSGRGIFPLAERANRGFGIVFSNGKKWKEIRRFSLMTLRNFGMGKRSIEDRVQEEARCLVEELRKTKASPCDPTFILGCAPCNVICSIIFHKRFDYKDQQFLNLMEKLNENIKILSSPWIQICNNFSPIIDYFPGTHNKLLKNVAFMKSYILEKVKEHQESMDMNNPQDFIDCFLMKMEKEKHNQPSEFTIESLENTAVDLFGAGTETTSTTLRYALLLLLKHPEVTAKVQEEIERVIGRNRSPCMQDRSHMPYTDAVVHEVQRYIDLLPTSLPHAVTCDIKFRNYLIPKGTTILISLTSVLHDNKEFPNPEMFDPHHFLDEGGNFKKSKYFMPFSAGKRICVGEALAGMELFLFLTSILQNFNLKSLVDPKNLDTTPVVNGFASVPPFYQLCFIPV
Prostaglandin G/H synthase 1, sequence (P23219 whole entry): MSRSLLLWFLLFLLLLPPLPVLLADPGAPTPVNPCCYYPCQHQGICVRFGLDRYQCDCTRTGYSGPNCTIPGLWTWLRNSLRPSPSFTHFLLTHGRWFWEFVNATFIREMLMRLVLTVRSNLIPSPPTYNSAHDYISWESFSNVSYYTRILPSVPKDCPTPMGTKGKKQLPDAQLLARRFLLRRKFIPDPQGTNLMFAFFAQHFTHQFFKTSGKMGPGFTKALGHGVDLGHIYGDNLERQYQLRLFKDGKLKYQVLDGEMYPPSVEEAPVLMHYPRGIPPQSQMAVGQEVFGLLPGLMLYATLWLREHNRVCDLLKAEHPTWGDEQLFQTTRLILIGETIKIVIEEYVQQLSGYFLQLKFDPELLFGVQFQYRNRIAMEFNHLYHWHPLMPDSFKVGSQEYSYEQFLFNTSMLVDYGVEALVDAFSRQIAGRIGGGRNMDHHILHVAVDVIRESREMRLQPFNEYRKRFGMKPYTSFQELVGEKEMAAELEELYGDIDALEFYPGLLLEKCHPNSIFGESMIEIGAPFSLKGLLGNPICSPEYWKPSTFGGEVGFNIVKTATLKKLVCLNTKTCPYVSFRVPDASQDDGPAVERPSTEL
CYP2C19, sequence (P33261 whole entry): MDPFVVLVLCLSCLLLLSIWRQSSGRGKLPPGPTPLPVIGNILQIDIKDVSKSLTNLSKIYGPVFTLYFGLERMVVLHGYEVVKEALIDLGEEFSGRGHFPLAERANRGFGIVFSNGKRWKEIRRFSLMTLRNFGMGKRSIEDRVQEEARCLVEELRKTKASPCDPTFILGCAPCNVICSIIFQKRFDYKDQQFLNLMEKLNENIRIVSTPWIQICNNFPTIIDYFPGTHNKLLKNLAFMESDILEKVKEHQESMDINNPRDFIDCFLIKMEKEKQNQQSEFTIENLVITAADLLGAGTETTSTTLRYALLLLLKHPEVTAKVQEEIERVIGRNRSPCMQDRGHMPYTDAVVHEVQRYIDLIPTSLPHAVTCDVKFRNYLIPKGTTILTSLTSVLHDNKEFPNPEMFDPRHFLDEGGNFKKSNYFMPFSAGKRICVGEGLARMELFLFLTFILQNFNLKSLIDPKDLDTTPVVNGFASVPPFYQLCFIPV
CYP3A4, sequence (P08684 whole entry): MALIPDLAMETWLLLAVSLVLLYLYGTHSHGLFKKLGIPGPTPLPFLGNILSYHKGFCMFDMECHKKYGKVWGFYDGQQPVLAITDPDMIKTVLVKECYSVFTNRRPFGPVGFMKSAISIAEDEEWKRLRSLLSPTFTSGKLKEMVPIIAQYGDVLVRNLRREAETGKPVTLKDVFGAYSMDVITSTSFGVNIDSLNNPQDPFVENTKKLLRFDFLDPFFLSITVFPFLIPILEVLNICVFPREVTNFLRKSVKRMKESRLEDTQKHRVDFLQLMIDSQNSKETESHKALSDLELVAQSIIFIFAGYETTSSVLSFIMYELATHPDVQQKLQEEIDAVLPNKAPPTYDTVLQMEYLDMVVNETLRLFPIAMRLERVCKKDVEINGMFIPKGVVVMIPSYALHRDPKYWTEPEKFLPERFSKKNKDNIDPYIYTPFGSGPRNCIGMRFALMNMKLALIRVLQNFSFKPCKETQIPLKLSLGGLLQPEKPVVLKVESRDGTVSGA

Regarding `CC1(C)Oc2cc(C#Cc3cc(Cl)ccc3F)ccc2-c2[nH]c(-c3c(F)cccc3Cl)nc21`, the remaining at 1 h, 1 µM turned out to be 73% in data set [1], 44% in data set [2] and 76% in data set [10]. The inhibition at 20 min, 10 µM at CYP2C9 was 33.3%; on CYP3A4, 31%. The inhibition at 40 min, 10 µM at CYP2C19 was in the range of 17 to 26%. Besides, the half-life in data set [3] is 5.5 h. Besides, the IC50 in data set [4] was found to be 60 nM; at Prostaglandin E synthase, 36.3 nM; in data set [11], 9880 nM. This molecule also showed a Cmax in data set [5] of 1180 ng/mL. The molecule further had a clearance in data set [6] of 11.1 mL/min/kg. Moreover, the “inhibition (INH)” value on Cytochrome P450 2D6 and on Cytochrome P450 1A2 was “Not Active” each time. In addition, the fraction unbound at 10 µM was under 0.005 in data set [7] and under 0.045 in data set [9]. The Tmax in [8] came to 4 h. The same molecule showed an AUC(0-t) at 24 h in [12] of 12400 ng·h/mL.
Regarding `CC1(C)Oc2cc(-c3cccc(OC(F)(F)F)c3)ccc2-c2[nH]c(-c3c(F)cccc3Cl)nc21`, the remaining at 1 h, 1 µM in [1] is 80%; in data set [2] it was 83%; in [10], 84%. The inhibition at 20 min, 10 µM on CYP2C9 came out at 45.4%; on CYP3A4, 8.4%. Also, at CYP2C19, the inhibition at 40 min, 10 µM amounted to 27.2%. Also, the half-life in data set [3] was 9.87 h. For the same molecule, the IC50 in [4] was 6750 nM; at Prostaglandin E synthase, 56.9 nM; in data set [11], over 10000 nM. Moreover, in data set [5], the Cmax was found to be 826 ng/mL. This molecule returned a clearance in [6] of 3.63 mL/min/kg. The “inhibition (INH)” value on Cytochrome P450 2D6 and at Cytochrome P450 1A2 was “Not Active” throughout. Moreover, the fraction unbound at 10 µM in [7] and in [9] was under 0.005 throughout. For the same molecule, the Tmax in [8] came to 4 h. Besides, the AUC(0-t) at 24 h in [12] is 12600 ng·h/mL.

As a reminder, the inhibition is how much of the control response was suppressed. As a reminder, the half-life is the time needed for the level to fall by half in the phase considered. A low value points to rapid decline. Usually IC50 stands for the point on the concentration scale where inhibition reaches its midpoint. As usually defined, the Cmax is the maximum level reached in the sampled fluid or tissue. As a reminder, the clearance is the rate of elimination divided by the concentration. A word on the Tmax: it is the time at which the peak concentration occurs. In general, AUC(0-t) refers to exposure summed from dosing to a finite time, without extrapolation to infinity. Low values mean low exposure, high ones high exposure.
